In ChEMBL document CHEMBL4689842, “EUbOPEN Chemogenomics Library wave 1” (2021):

Tested on: Fibroblast
Test: Multiplex assay against human fibroblast
Type: toxicity, cell-based
Outline: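 Values for tubulin, mitochondrial-mass and membrane-permeability phenotypes are per cents of cells with healthy nuclei. These cells were identified by CellPathfinder machine-learning gating of live cells that had been stained at seeding with Hoechst33342, BioTracker Green Microtubule Cytoskeleton Dye, MitoTracker Red and Annexin V Alexa Fluor 680 and imaged on a CQ1 microscope at 37°C and 5% CO2 after compound addition. The gating first set Hoechst high-intensity objects apart from normal cells, then split normal cells into healthy, pyknosed or fragmented nuclei, and pyknosed cells into mitotic or apoptotic.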

[1] = 12 h, 1 µM, compound concentration 1 uM, replicate 1
[2] = 12 h, 1 µM, compound concentration 1 uM, replicate 2
[3] = 12 h, 10 µM, compound concentration 10 uM, replicate 1
[4] = 12 h, 10 µM, compound concentration 10 uM, replicate 2
[5] = 24 h, 1 µM, compound concentration 1 uM, replicate 1
[6] = 24 h, 1 µM, compound concentration 1 uM, replicate 2
[7] = 24 h, 10 µM, compound concentration 10 uM, replicate 1
[8] = 24 h, 10 µM, compound concentration 10 uM, replicate 2
[9] = 48 h, 1 µM, compound concentration 1 uM, replicate 1
[10] = 48 h, 1 µM, compound concentration 1 uM, replicate 2
[11] = 48 h, 10 µM, compound concentration 10 uM, replicate 1
[12] = 48 h, 10 µM, compound concentration 10 uM, replicate 2

## C=CC(=O)Nc1cc2c(Nc3ccc(F)c(Cl)c3)ncnc2cc1OCCCN1CCOCC1.Cl.Cl [CANERTINIB DIHYDROCHLORIDE]
[1]
  Population Apoptotic (%): 73%
  Population Fragmented Nuclei (%): 35%
  Population Healthy Nuclei (%): 53%
  Population Hoechst High Intensity Objects (%): 29%
  Population Membrane Permeable-Phenotype (%): 28%
  Population Mitochondria Different-Phenotype (%): 21%
  Population Mitotic Cells (%): 26%
  Population Normal (%): 70%
  Population Pyknosed Nuclei (%): 10%
  Population Tubulin-Different-Phenotype (%): 83%
  Total Cell Count: 198
[2]
  Population Apoptotic (%): 100%
  Population Fragmented Nuclei (%): 58%
  Population Healthy Nuclei (%): 35%
  Population Hoechst High Intensity Objects (%): 39%
  Population Membrane Permeable-Phenotype (%): 20%
  Population Mitochondria Different-Phenotype (%): 66%
  Population Mitotic Cells (%): 0%
  Population Normal (%): 60%
  Population Pyknosed Nuclei (%): 5%
  Population Tubulin-Different-Phenotype (%): 91%
  Total Cell Count: 110
[3]
  Population Apoptotic (%): 56%
  Population Fragmented Nuclei (%): 35%
  Population Healthy Nuclei (%): 45%
  Population Hoechst High Intensity Objects (%): 13%
  Population Mitotic Cells (%): 43%
  Population Normal (%): 86%
  Population Pyknosed Nuclei (%): 18%
  Population Tubulin-Different-Phenotype (%): 20%
  Total Cell Count: 227
[4]
  Population Apoptotic (%): 57%
  Population Fragmented Nuclei (%): 60%
  Population Healthy Nuclei (%): 31%
  Population Hoechst High Intensity Objects (%): 43%
  Population Membrane Permeable-Phenotype (%): 10%
  Population Mitochondria Different-Phenotype (%): 10%
  Population Mitotic Cells (%): 42%
  Population Normal (%): 56%
  Population Pyknosed Nuclei (%): 7%
  Population Tubulin-Different-Phenotype (%): 27%
  Total Cell Count: 160
[5]
  Population Apoptotic (%): 71%
  Population Fragmented Nuclei (%): 26%
  Population Healthy Nuclei (%): 38%
  Population Hoechst High Intensity Objects (%): 41%
  Population Membrane Permeable-Phenotype (%): 19%
  Population Mitochondria Different-Phenotype (%): 51%
  Population Mitotic Cells (%): 28%
  Population Normal (%): 58%
  Population Pyknosed Nuclei (%): 35%
  Population Tubulin-Different-Phenotype (%): 64%
  Total Cell Count: 137
[6]
  Population Apoptotic (%): 100%
  Population Fragmented Nuclei (%): 59%
  Population Healthy Nuclei (%): 26%
  Population Hoechst High Intensity Objects (%): 39%
  Population Membrane Permeable-Phenotype (%): 23%
  Population Mitochondria Different-Phenotype (%): 76%
  Population Mitotic Cells (%): 0%
  Population Normal (%): 60%
  Population Pyknosed Nuclei (%): 14%
  Population Tubulin-Different-Phenotype (%): 61%
  Total Cell Count: 81
[7]
  Population Apoptotic (%): 79%
  Population Fragmented Nuclei (%): 36%
  Population Healthy Nuclei (%): 50%
  Population Hoechst High Intensity Objects (%): 12%
  Population Membrane Permeable-Phenotype (%): 1%
  Population Mitochondria Different-Phenotype (%): 10%
  Population Mitotic Cells (%): 20%
  Population Normal (%): 87%
  Population Pyknosed Nuclei (%): 12%
  Population Tubulin-Different-Phenotype (%): 11%
  Total Cell Count: 220
[8]
  Population Apoptotic (%): 50%
  Population Fragmented Nuclei (%): 73%
  Population Healthy Nuclei (%): 20%
  Population Hoechst High Intensity Objects (%): 44%
  Population Membrane Permeable-Phenotype (%): 5%
  Population Mitochondria Different-Phenotype (%): 16%
  Population Mitotic Cells (%): 50%
  Population Normal (%): 55%
  Population Pyknosed Nuclei (%): 6%
  Population Tubulin-Different-Phenotype (%): 33%
  Total Cell Count: 159

## CN(C)C(=O)N[C@H]1CC[C@H](CCN2CCN(c3cccc(Cl)c3Cl)CC2)CC1.Cl [CARIPRAZINE HYDROCHLORIDE]
[1]
  Population Apoptotic (%): 65%
  Population Fragmented Nuclei (%): 15%
  Population Healthy Nuclei (%): 51%
  Population Hoechst High Intensity Objects (%): 6%
  Population Membrane Permeable-Phenotype (%): 32%
  Population Mitochondria Different-Phenotype (%): 10%
  Population Mitotic Cells (%): 34%
  Population Normal (%): 93%
  Population Pyknosed Nuclei (%): 33%
  Population Tubulin-Different-Phenotype (%): 45%
  Total Cell Count: 83
[2]
  Population Apoptotic (%): 60%
  Population Fragmented Nuclei (%): 7%
  Population Healthy Nuclei (%): 84%
  Population Membrane Permeable-Phenotype (%): 6%
  Population Mitochondria Different-Phenotype (%): 29%
  Population Mitotic Cells (%): 40%
  Population Pyknosed Nuclei (%): 8%
  Population Tubulin-Different-Phenotype (%): 22%
  Total Cell Count: 61
[3]
  Population Apoptotic (%): 71%
  Population Fragmented Nuclei (%): 26%
  Population Healthy Nuclei (%): 38%
  Population Hoechst High Intensity Objects (%): 16%
  Population Membrane Permeable-Phenotype (%): 16%
  Population Mitochondria Different-Phenotype (%): 28%
  Population Mitotic Cells (%): 28%
  Population Normal (%): 83%
  Population Pyknosed Nuclei (%): 34%
  Population Tubulin-Different-Phenotype (%): 92%
  Total Cell Count: 155
[4]
  Population Apoptotic (%): 36%
  Population Fragmented Nuclei (%): 17%
  Population Healthy Nuclei (%): 57%
  Population Hoechst High Intensity Objects (%): 3%
  Population Membrane Permeable-Phenotype (%): 47%
  Population Mitochondria Different-Phenotype (%): 95%
  Population Mitotic Cells (%): 63%
  Population Normal (%): 96%
  Population Pyknosed Nuclei (%): 25%
  Population Tubulin-Different-Phenotype (%): 95%
  Total Cell Count: 79
[5]
  Population Apoptotic (%): 72%
  Population Fragmented Nuclei (%): 21%
  Population Healthy Nuclei (%): 49%
  Population Hoechst High Intensity Objects (%): 10%
  Population Membrane Permeable-Phenotype (%): 21%
  Population Mitochondria Different-Phenotype (%): 11%
  Population Mitotic Cells (%): 28%
  Population Normal (%): 89%
  Population Pyknosed Nuclei (%): 29%
  Population Tubulin-Different-Phenotype (%): 45%
  Total Cell Count: 95
[6]
  Population Apoptotic (%): 66%
  Population Fragmented Nuclei (%): 6%
  Population Healthy Nuclei (%): 84%
  Population Hoechst High Intensity Objects (%): 4%
  Population Membrane Permeable-Phenotype (%): 7%
  Population Mitochondria Different-Phenotype (%): 22%
  Population Mitotic Cells (%): 33%
  Population Normal (%): 95%
  Population Pyknosed Nuclei (%): 9%
  Population Tubulin-Different-Phenotype (%): 14%
  Total Cell Count: 67
[7]
  Population Apoptotic (%): 70%
  Population Fragmented Nuclei (%): 23%
  Population Healthy Nuclei (%): 54%
  Population Hoechst High Intensity Objects (%): 18%
  Population Membrane Permeable-Phenotype (%): 17%
  Population Mitochondria Different-Phenotype (%): 36%
  Population Mitotic Cells (%): 29%
  Population Normal (%): 81%
  Population Pyknosed Nuclei (%): 21%
  Population Tubulin-Different-Phenotype (%): 82%
  Total Cell Count: 190
[8]
  Population Apoptotic (%): 94%
  Population Healthy Nuclei (%): 55%
  Population Hoechst High Intensity Objects (%): 3%
  Population Membrane Permeable-Phenotype (%): 42%
  Population Mitochondria Different-Phenotype (%): 95%
  Population Mitotic Cells (%): 5%
  Population Normal (%): 96%
  Population Pyknosed Nuclei (%): 20%
  Population Tubulin-Different-Phenotype (%): 95%
  Total Cell Count: 87
[9]
  Population Apoptotic (%): 65%
  Population Fragmented Nuclei (%): 35%
  Population Healthy Nuclei (%): 46%
  Population Hoechst High Intensity Objects (%): 7%
  Population Membrane Permeable-Phenotype (%): 20%
  Population Mitochondria Different-Phenotype (%): 4%
  Population Mitotic Cells (%): 35%
  Population Normal (%): 92%
  Population Pyknosed Nuclei (%): 18%
  Population Tubulin-Different-Phenotype (%): 56%
  Total Cell Count: 117
[10]
  Population Apoptotic (%): 60%
  Population Fragmented Nuclei (%): 25%
  Population Healthy Nuclei (%): 69%
  Population Hoechst High Intensity Objects (%): 11%
  Population Membrane Permeable-Phenotype (%): 7%
  Population Mitochondria Different-Phenotype (%): 3%
  Population Mitotic Cells (%): 40%
  Population Normal (%): 88%
  Population Pyknosed Nuclei (%): 5%
  Population Tubulin-Different-Phenotype (%): 38%
  Total Cell Count: 103
[11]
  Population Apoptotic (%): 80%
  Population Fragmented Nuclei (%): 37%
  Population Healthy Nuclei (%): 53%
  Population Hoechst High Intensity Objects (%): 31%
  Population Membrane Permeable-Phenotype (%): 10%
  Population Mitochondria Different-Phenotype (%): 20%
  Population Mitotic Cells (%): 20%
  Population Normal (%): 68%
  Population Pyknosed Nuclei (%): 9%
  Population Tubulin-Different-Phenotype (%): 81%
  Total Cell Count: 235
[12]
  Population Apoptotic (%): 33%
  Population Fragmented Nuclei (%): 33%
  Population Healthy Nuclei (%): 63%
  Population Hoechst High Intensity Objects (%): 32%
  Population Membrane Permeable-Phenotype (%): 7%
  Population Mitochondria Different-Phenotype (%): 12%
  Population Mitotic Cells (%): 66%
  Population Normal (%): 67%
  Population Pyknosed Nuclei (%): 2%
  Population Tubulin-Different-Phenotype (%): 85%
  Total Cell Count: 162
